From ChEMBL document CHEMBL1150398, “Design and synthesis of 7-alkoxy-4-heteroarylamino-3-quinolinecarbonitriles as dual inhibitors of c-Src kinase and nitric oxide synthase” (Bioorg Med Chem, 2008)

Columns and labels:
[1] = molecular target: T1, Nitric oxide synthase, inducible (Mus musculus, UniProt P29477); test: Inhibition of inducible nitric oxide synthetase in LPS-stimulated mouse ANA1 macrophages
T1 sequence (P29477 whole entry): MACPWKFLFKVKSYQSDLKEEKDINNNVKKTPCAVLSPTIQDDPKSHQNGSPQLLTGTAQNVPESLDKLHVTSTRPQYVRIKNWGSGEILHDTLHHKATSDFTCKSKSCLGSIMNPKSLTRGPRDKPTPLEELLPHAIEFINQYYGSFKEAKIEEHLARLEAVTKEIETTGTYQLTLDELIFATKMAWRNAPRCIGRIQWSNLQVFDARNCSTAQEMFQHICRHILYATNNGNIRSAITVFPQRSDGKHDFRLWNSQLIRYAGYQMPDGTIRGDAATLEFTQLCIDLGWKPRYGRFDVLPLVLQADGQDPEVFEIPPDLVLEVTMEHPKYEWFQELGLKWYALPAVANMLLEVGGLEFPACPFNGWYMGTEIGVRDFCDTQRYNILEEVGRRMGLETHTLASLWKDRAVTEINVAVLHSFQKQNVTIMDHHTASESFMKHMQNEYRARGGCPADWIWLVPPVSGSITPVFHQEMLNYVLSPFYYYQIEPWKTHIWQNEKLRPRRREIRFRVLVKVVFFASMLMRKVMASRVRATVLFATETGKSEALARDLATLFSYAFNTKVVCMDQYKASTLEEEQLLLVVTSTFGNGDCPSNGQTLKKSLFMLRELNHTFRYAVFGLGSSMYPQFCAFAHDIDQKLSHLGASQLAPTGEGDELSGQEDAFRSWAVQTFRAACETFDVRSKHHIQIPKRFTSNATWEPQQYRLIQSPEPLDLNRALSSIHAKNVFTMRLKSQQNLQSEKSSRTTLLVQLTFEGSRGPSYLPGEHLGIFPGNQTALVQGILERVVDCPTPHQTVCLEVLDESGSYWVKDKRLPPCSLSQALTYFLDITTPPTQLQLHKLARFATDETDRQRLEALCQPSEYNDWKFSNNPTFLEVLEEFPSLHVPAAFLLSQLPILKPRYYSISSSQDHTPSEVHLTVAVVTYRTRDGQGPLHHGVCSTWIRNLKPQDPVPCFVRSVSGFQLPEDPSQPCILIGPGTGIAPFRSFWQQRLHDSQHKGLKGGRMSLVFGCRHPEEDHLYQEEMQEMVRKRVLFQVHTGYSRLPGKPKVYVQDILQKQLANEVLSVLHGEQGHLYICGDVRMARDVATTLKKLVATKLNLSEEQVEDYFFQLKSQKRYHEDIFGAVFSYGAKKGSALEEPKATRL
In short: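 ANA-1 macrophages grown in DMEM with 10% heat-inactivated FBS and 2 mM L-glutamine, 37 °C, 5% CO₂, 10⁵ cells/mL prepared the day before. Cells stimulated with LPS for 24 h, collected, then given assay buffer, L-arginine substrate and DAF-FM DA tracer. Reaction started with 0.1 mM NADPH, 37 °C 30 min, washed, fluorescence read. Triplicate, mean of three.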

[2] = molecular target: T2, Proto-oncogene tyrosine-protein kinase Src (Homo sapiens, UniProt P12931); test: Inhibition of human recombinant cSrc by ELISA
HepG2 = test: Antiproliferative activity against human HepG2 cells after 48 hrs by sulforhodamine B assay; format: functional, cell-based; conditions: HepG2, 48 h; for CC50: read-out: LC50 (the source's name)
In short: (§1)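 SRB assay: cells plated in 96-well plates, mostly at 20,000 cells/well, pre-incubated 24 h without drug. Compounds added in 10-fold dilutions from highest soluble concentration, 48 h further incubation. Cells fixed in situ, washed, dried, SRB stained; proliferation inhibition from change in total optical density after 48 h treatment.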

HT-29 = test: Antiproliferative activity against human HT29 cells after 48 hrs by sulforhodamine B assay; format: functional, cell-based; conditions: HT-29, 48 h; for CC50: read-out: LC50 (the source's name); in short: as §1
[3] = molecular target: T2, Proto-oncogene tyrosine-protein kinase Src; test: Inhibition of human recombinant cSrc by fluorescence polarization assay

T2 sequence (P12931 2-536 limits assumed): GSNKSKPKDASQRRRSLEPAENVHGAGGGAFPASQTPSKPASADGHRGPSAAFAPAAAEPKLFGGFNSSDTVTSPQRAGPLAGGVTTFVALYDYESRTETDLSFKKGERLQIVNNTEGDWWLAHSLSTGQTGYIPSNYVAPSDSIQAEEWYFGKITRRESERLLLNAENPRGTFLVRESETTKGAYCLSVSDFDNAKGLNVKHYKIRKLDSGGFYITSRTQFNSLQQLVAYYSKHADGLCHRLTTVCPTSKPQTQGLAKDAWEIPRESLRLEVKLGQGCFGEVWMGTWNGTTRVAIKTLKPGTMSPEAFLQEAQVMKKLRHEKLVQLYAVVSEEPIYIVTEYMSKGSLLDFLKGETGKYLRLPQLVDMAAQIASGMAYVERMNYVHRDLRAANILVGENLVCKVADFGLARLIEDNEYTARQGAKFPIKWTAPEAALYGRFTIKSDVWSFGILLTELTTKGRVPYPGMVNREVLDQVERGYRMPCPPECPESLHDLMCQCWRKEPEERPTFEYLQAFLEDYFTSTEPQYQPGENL

## COc1cc2c(Nc3nc4ccc(OC(F)(F)F)cc4s3)c(C#N)cnc2cc1OCCCN1CCN(C)CC1
[1]
  IC50: 65.6 µM

## N=C(N)NOCC[C@H](N)C(=O)O [CANAVANINE]
[1]
  IC50: 60 µM

## COc1cc2c(Nc3nc4ccccc4s3)c(C#N)cnc2cc1OCCN1CCOCC1
[2]
  IC50: > 1 µM
[1]
  IC50: 26.7 µM

## COc1cc(Nc2c(C#N)cnc3cc(OCCCN4CCN(C)CC4)c(OC)cc23)c(Cl)cc1Cl [BOSUTINIB]
HepG2
  GI50: 1.15 µM
  IC50: 3.91 µM
  TGI: 7.66 µM
  CC50: > 10 µM
HT-29
  GI50: 1.17 µM
  IC50: 3.87 µM
  TGI: 6.5 µM
  CC50: > 10 µM

## Cc1ccc2nc(Nc3c(C#N)cnc4cc(OCCCN5CCCCC5)c(C)cc34)sc2c1
[1]
  IC50: 313 µM
HepG2
  GI50: 4.85 µM
  IC50: 7.61 µM
  TGI: 9.25 µM
  CC50: > 10 µM
HT-29
  GI50: 5.59 µM
  IC50: 6.58 µM
  TGI: > 10 µM
  CC50: > 10 µM

## Nc1nccs1 [AMINOTHIAZOLE]
[1]
  IC50: 18 µM

## Cc1cc2c(Nc3ccccn3)c(C#N)cnc2cc1OCCCN1CCN(C)CC1
[1]
  IC50: 18.6 µM

## Cc1cc2c(Nc3nc4ccccc4[nH]3)c(C#N)cnc2cc1OCCCN1CCN(C)CC1
[1]
  IC50: 15.5 µM
[3]
  IC50: > 1 µM

## COc1cc2c(Nc3nc4ccccc4s3)c(C#N)cnc2cc1OCCCN1CCN(C)CC1
[1]
  IC50: 98 µM

## Cc1ccc2nc(Nc3c(C#N)cnc4cc(OCCCN5CCN(C)CC5)c(C)cc34)sc2c1
[1]
  IC50: 12.7 µM

## Cc1cc2c(Nc3nc4ccccc4s3)c(C#N)cnc2cc1OCCCN1CCOCC1
[1]
  IC50: 139 µM

## COc1cc2c(Nc3nc4ccccc4s3)c(C#N)cnc2cc1OCCN1CCN(C)CC1
[1]
  IC50: 2.18 µM

## Cc1cc2c(Nc3nc4ccccc4s3)c(C#N)cnc2cc1OCCCN1CCCCC1
[1]
  IC50: 412 µM

## COc1cc2c(Nc3nc4ccccc4[nH]3)c(C#N)cnc2cc1OCCCN1CCN(C)CC1
[1]
  IC50: 18.1 µM

## Cc1cc2c(Nc3nc4ccc(OC(F)(F)F)cc4s3)c(C#N)cnc2cc1OCCCN1CCN(C)CC1
[1]
  IC50: 16.3 µM

## COc1cc2c(Nc3nc4ccccc4s3)c(C#N)cnc2cc1OCCN1CCCCC1
[1]
  IC50: 44.8 µM
